Reference: ChEMBL document CHEMBL1153357, “Rational design and synthesis of potent and long-lasting glutamic acid-based dipeptidyl peptidase IV inhibitors” (Bioorg Med Chem Lett, 2009)
Active and inactive are the calls of the source. No cut-off for these calls is given here.

Columns and labels:
Dipeptidyl peptidase 4 = Dipeptidyl peptidase 4 (Homo sapiens, UniProt P27487)
Dipeptidyl peptidase 2 = Dipeptidyl peptidase 2 (Homo sapiens, UniProt Q9UHL4); assay: Inhibition of DPP2
[1] = Inhibition of FAP
Procedure, shortened: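 Enzyme inhibition IC50 is reported as the mean of at least three experiments, with standard deviations of ±40%.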

Dipeptidyl peptidase 8 = Dipeptidyl peptidase 8 (Homo sapiens, UniProt Q6V1X1); assay: Inhibition of DPP8
Mus musculus = assay: Reduction in glucose excursion in C57BL/6 mouse at 3 mg/kg, po measured up to 120 mins by oral glucose tolerance test; type: functional, organism-based; parameters: dose 3 mg/kg
Procedure, shortened: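 C57BL/6j mice (n = 6) received the compound orally at 3 mpk, with water as the control, 30 min before a glucose load of 3 g/kg.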

Rattus norvegicus [2] = assay: Inhibition of plasma DPP4 in Wistar rat at 3 mg/kg, po measured 30 mins to 4 hrs; conditions: read-out: INH
Rattus norvegicus [3] = assay: Inhibition of plasma DPP4 in Wistar rat at 3 mg/kg, po measured after 8 hrs; conditions: read-out: INH
[4] = Stability to the compound assessed as half life in phosphate buffer at pH 7.4; type: physicochemical

Chain of Dipeptidyl peptidase 4 (P27487 whole entry): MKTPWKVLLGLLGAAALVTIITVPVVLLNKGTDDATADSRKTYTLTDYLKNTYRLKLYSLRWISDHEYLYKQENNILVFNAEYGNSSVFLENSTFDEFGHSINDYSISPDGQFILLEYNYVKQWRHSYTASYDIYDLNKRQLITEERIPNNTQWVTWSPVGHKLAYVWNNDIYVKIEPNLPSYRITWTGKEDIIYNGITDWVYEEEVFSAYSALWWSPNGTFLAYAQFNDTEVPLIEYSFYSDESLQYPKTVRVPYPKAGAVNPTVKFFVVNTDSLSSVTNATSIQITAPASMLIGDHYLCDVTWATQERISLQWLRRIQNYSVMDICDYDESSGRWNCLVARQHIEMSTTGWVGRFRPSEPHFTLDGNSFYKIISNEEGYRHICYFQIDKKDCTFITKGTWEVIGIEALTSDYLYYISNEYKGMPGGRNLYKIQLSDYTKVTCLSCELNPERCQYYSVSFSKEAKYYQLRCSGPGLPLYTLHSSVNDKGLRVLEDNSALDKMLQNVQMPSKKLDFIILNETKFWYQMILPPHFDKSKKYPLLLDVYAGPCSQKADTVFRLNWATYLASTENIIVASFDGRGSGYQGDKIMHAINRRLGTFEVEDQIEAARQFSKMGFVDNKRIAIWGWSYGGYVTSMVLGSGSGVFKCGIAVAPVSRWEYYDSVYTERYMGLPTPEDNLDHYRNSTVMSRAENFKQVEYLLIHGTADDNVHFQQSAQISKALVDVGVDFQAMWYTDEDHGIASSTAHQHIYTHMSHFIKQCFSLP
Chain of Dipeptidyl peptidase 8 (Q6V1X1 whole entry): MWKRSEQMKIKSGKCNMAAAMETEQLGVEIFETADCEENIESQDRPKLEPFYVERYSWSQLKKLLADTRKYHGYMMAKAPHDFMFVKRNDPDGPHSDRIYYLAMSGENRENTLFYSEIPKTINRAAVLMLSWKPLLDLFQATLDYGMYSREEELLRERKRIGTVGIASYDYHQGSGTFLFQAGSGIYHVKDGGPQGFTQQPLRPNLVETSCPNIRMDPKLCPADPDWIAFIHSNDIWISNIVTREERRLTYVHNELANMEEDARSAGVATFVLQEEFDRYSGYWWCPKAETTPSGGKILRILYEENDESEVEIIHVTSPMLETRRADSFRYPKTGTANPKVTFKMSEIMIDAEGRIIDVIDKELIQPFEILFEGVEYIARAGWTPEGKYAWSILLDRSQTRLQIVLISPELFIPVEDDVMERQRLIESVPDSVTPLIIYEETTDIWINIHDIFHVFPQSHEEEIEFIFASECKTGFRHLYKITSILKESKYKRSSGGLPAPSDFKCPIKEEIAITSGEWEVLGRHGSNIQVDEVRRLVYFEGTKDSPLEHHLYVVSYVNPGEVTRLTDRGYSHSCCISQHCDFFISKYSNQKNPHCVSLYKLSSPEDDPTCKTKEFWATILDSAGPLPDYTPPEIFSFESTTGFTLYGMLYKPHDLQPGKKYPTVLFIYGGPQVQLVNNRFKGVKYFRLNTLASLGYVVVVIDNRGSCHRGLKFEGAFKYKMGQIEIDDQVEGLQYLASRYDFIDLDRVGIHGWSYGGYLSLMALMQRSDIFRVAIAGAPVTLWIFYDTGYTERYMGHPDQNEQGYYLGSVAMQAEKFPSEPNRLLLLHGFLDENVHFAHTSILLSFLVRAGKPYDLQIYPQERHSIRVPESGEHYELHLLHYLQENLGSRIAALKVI

Structure (SMILES) | IC50 (Dipeptidyl peptidase 4) [µM] | IC50 (Dipeptidyl peptidase 2) [µM] | IC50 [1] [µM] | further results
CCOC(=O)N1CCN(C(=O)CC[C@H](N)C(=O)N2CCC[C@H]2C#N)CC1 | 0.031 | > 20 | 3.1 | 
N#CC1CCCN1C(=O)[C@@H](N)CCC(=O)N1Cc2ccccc2C1 (single isomer, unassigned) |  |  | 1.2 | 
N#C[C@@H]1CCCN1C(=O)[C@@H](N)CCC(=O)N1CCn2cnnc2C1 | 0.007 | > 20 | > 20 | 
N[C@@H](CCC(=O)N1Cc2ccccc2C1)C(=O)N1CCSC1 | 1.6 | > 20 | 12 | IC50 (Dipeptidyl peptidase 8): > 20 µM
N#C[C@@H]1CCCN1C(=O)[C@@H](N)CCC(=O)N1CCOCC1 | 0.017 | > 20 | > 20 | 
N#C[C@@H]1CCCN1C(=O)[C@@H](N)CCC(=O)NC1CCCC1 | 0.011 | > 20 | > 20 | 
N#C[C@@H]1CCCN1C(=O)[C@@H](N)CCC(=O)Nc1ccccc1 | 0.037 |  |  | 
CC(C)(CC(=O)N1Cc2ccccc2C1)[C@H](N)C(=O)N1CCC[C@H]1C#N | 0.012 | > 20 | > 20 | 
N#C[C@@H]1CCCN1C(=O)[C@@H](N)CCC(=O)N1CCN(C(=O)C(F)(F)F)CC1 | 0.008 | > 20 | 19 | 
N#C[C@@H]1CCCN1C(=O)[C@@H](N)CCC(=O)N1CCCCC1 | 0.015 | > 20 | > 20 | 
COc1cc2c(cc1OC)C(C(C)C)N(C(=O)CC[C@H](N)C(=O)N1CCC[C@H]1C#N)CC2 (some centres undefined) |  |  | 6.1 | 
N#C[C@@H]1CCCN1C(=O)[C@@H](N)CCC(=O)N1CCc2nc(-c3ccc(F)cc3)sc2C1 |  |  | 2.3 | 
C[C@@H]1CCCN1C(=O)CC(C)(C)[C@H](N)C(=O)N1CCC[C@H]1C#N | 0.013 | > 20 | > 20 | 
N#C[C@@H]1CCCN1C(=O)[C@@H](N)CCC(=O)N1CCN(c2ccncc2)CC1 |  |  | 0.47 | 
N[C@@H](CC(=O)N1CCn2c(nnc2C(F)(F)F)C1)Cc1cc(F)c(F)cc1F [SITAGLIPTIN] |  |  | > 20 | 
CC(C)(CC(=O)N1CCc2ccsc2C1)[C@H](N)C(=O)N1CCC[C@H]1C#N | 0.025 | > 20 | > 20 | 
N#C[C@@H]1CCCN1C(=O)[C@@H](N)CCC(=O)N1CCCC1 | 0.007 | > 20 | 11 | 
N#C[C@@H]1CCCN1C(=O)CNC12CC3CC(CC(O)(C3)C1)C2 [VILDAGLIPTIN] |  |  | > 20 | Activity (Mus musculus): Active; inhibition in vivo at 3 mg/kg (Rattus norvegicus [2]): > 80%; inhibition in vivo at 3 mg/kg (Rattus norvegicus [3]): > 60%

Structure (SMILES) | IC50 (Dipeptidyl peptidase 4) [µM] | IC50 (Dipeptidyl peptidase 2) [µM] | IC50 [1] [µM] | further results
COC[C@@H]1CCCN1C(=O)CC[C@H](N)C(=O)N1CCC[C@H]1C#N | 0.007 | > 20 | 20 | 
N#C[C@@H]1CCCN1C(=O)[C@@H](N)CCC(=O)N1CCn2c(nnc2C(F)(F)F)C1 |  |  | > 20 | 
CC[C@H](CC(=O)N1CCn2c(nnc2C(F)(F)F)C1)[C@H](N)C(=O)N1CCC[C@H]1C#N | 0.031 | > 20 | > 20 | 
N#C[C@@H]1CCCN1C(=O)[C@@H](N)CCC(=O)N1CCc2ccsc2C1 |  |  | 7.5 | 
N#C[C@@H]1CCCN1C(=O)[C@@H](N)CCC(=O)N1Cc2ccccc2C1 |  |  | 1.2 | 
CC(C)(CC(=O)N1CCn2nc(C(F)(F)F)nc2C1)[C@H](N)C(=O)N1CCC[C@H]1C#N | 0.031 | > 20 | > 20 | 
N#C[C@@H]1CCCN1C(=O)[C@@H](N)CCC(=O)N1CCSC1 | 0.01 | > 20 | 8.3 | 
N#C[C@@H]1CCCN1C(=O)[C@@H](N)CC(=O)N1Cc2ccccc2C1 |  | > 20 | > 20 | 
CC(C)(CC(=O)N1CCc2ccccc2C1)[C@H](N)C(=O)N1CCC[C@H]1C#N | 0.016 | > 20 | > 20 | 
N#C[C@@H]1CCCN1C(=O)[C@@H](N)CCC(=O)N1CCc2ccccc2C1 |  |  | 8.8 | 
N#C[C@@H]1CCCN1C(=O)[C@@H](N)CCC(=O)N1CCn2cc(C(F)(F)F)nc2C1 |  |  | 14 | 
C[C@H](CC(=O)N1CCn2c(nnc2C(F)(F)F)C1)[C@H](N)C(=O)N1CCC[C@H]1C#N |  | > 20 | 7.1 | 
COC[C@H]1CCCN1C(=O)CC[C@H](N)C(=O)N1CCC[C@H]1C#N | 0.022 | > 20 | 21 | 
COC[C@@H]1CCCN1C(=O)CC(C)(C)[C@H](N)C(=O)N1CCC[C@H]1C#N.O=C(O)C(F)(F)F |  | > 20 | > 20 | half-life [4]: > 168 h; Activity (Mus musculus): Active; inhibition in vivo at 3 mg/kg (Rattus norvegicus [2]): > 80%; inhibition in vivo at 3 mg/kg (Rattus norvegicus [3]): > 60%
CC(C)(CC(=O)N1CCn2c(nnc2C(F)(F)F)C1)[C@H](N)C(=O)N1CCC[C@H]1C#N | 0.012 | > 20 | > 20 | 
N#C[C@@H]1CCCN1C(=O)[C@@H](N)CCC(=O)N1CCn2nc(C(F)(F)F)nc2C1 | 0.009 | > 20 | > 20 | 
N#C[C@@H]1CCCN1C(=O)[C@@H](N)CCCC(=O)N1Cc2ccccc2C1 |  |  | 0.054 | 
